Measured values: ChEMBL document CHEMBL2346518, “Synthesis and evaluation of nicotinamide derivative as anti-angiogenic agents” (Bioorg Med Chem Lett, 2013)
Activity calls are given as the source filed them.

What was measured:
HUVEC [1] = test: Inhibition of VEGF-induced human HUVEC cell proliferation at 10 to 100 nM incubated 1 hr prior to VEGF-challenge measured after 24 hrs by BrdU incorporation assay; assay type: functional, cell-based
Procedure, shortened: (§1)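 HUVECs pretreated 1 h with compound (100 nM single point, or 10, 50, 100 nM), then VEGF 10 ng/ml for 24 h. BrdU incorporation detected with anti-BrdU monoclonal antibody and peroxidase secondary, absorbance at 450 nm. Means of three experiments ± SD. ANOVA/Dunnett.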

Aorta = test: Inhibition of VEGF-induced microvessel sprouting around Sprague-Dawley rat aortic rings; assay type: functional, tissue-based
Procedure, shortened: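 Aortas from Sprague-Dawley rats cleaned of periadventitial fat and cut into 1–1.5 mm rings. Rings embedded in Matrigel with VEGF ± compound (10, 50, 100 nM); medium alone as control. Sprouts fixed and photographed after 7 days at ×100. Three independent experiments.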

[2] = biological target: Vascular endothelial growth factor receptor 2 (Homo sapiens) (UniProt P35968); test: Inhibition of VEGF-induced VEGFR phosphorylation at Tyr1175 in human HUVEC cell at 10 to 100 nM incubated 1 hr prior to VEGF-challenge measured after 5 mins by Western blot analysis
Procedure, shortened: (§2)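 HUVECs pretreated 1 h with compound (10, 50 or 100 nM), then stimulated with VEGF 10 ng/ml. Phospho-VEGFR2 read at 5 min and phospho-Akt at 30 min by Western blot.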

HUVEC [3] = test: Inhibition of VEGF-induced human HUVEC cell migration at 10 to 100 nM incubated 1 hr prior to VEGF-challenge measured after 24 hrs by wound healing assay; assay type: functional, cell-based
Procedure, shortened: (§3)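 Wound made with a scraper in near-confluent HUVECs. Cells pretreated 1 h with compound (10–100 nM), then migration induced with VEGF 10 ng/ml. Wound area photographed after 24 h.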

[4] = biological target: Vascular endothelial growth factor receptor 2 (Homo sapiens) (UniProt P35968); test: Inhibition of VEGF-induced VEGFR2 phosphorylation at Tyr1175 in human HUVEC cell incubated 1 hr prior to VEGF-challenge measured after 5 mins by PathScan ELISA
Procedure, shortened: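 HUVECs given compound (10, 50 or 100 nM) 1 h before 5 min VEGF (10 ng/ml). VEGFR2 Tyr1175 phosphorylation measured by PathScan ELISA. Means of three experiments ± SD. ANOVA with Dunnett's post-hoc test.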

[5] = biological target: Vascular endothelial growth factor receptor 2 (Homo sapiens) (UniProt P35968); test: Inhibition of VEGF-induced VEGFR2 in human HUVEC cell assessed as AKT phosphorylation at Ser473 incubated 1 hr prior to VEGF-challenge measured after 30 mins by Western blot analysis; procedure, shortened: as §2
HUVEC [6] = test: Inhibition of VEGF-induced human HUVEC cell migration incubated 1 hr prior to VEGF-challenge measured after 24 hrs by wound healing assay; assay type: functional, cell-based; procedure, shortened: as §3
HUVEC [7] = test: Inhibition of VEGF-induced human HUVEC cell capillary tube formation at 10 to 100 nM incubated prior to VEGF-challenge; assay type: functional, cell-based
Procedure, shortened: (§4)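 HUVECs pretreated 1 h with compound, then seeded at 4 to 7 × 10⁴ cells on growth-factor-reduced Matrigel in EBM with or without VEGF 10 ng/ml. Tubular structures photographed after 6 h at ×100. Means of three experiments ± SD. ANOVA/Dunnett.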

HUVEC [8] = test: Inhibition of VEGF-induced human HUVEC cell migration incubated 1 hr prior to VEGF-challenge measured after 24 hrs by Trans-well assay; assay type: functional, cell-based
Procedure, shortened: (§5)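 Boyden chamber with 8 μm pore membrane. HUVECs in upper chamber with compound in 0.1% EBM; VEGF 10 ng/ml in lower chamber. Cells that migrated through the pores counted after 24 h. Means of three experiments ± SD. ANOVA with Dunnett's test.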

[9] = biological target: Vascular endothelial growth factor receptor 2 (Homo sapiens) (UniProt P35968); test: Inhibition of VEGF-induced VEGFR in human HUVEC cell assessed as AKT phosphorylation at Ser473 at 10 to 100 nM incubated 1 hr prior to VEGF-challenge measured after 30 mins by Western blot analysis; procedure, shortened: as §2
HUVEC [10] = test: Inhibition of VEGF-induced human HUVEC cell migration at 10 nM incubated 1 hr prior to VEGF-challenge measured after 24 hrs by Trans-well assay; assay type: functional, cell-based; procedure, shortened: as §5
[11] = biological target: Vascular endothelial growth factor receptor 2 (Homo sapiens) (UniProt P35968); test: Inhibition of VEGF-induced VEGFR2 phosphorylation at Tyr1175 in human HUVEC cell incubated 1 hr prior to VEGF-challenge measured after 5 mins by Western blot analysis; procedure, shortened: as §2
HUVEC [12] = test: Inhibition of VEGF-induced human HUVEC cell proliferation incubated 1 hr prior to VEGF-challenge measured after 24 hrs by BrdU incorporation assay; assay type: functional, cell-based; procedure, shortened: as §1
HUVEC [13] = test: Inhibition of VEGF-induced human HUVEC cell capillary tube formation incubated prior to VEGF-challenge; assay type: functional, cell-based; procedure, shortened: as §4

Measured: inhibition

Chain of Vascular endothelial growth factor receptor 2 (Homo sapiens) (P35968 whole entry): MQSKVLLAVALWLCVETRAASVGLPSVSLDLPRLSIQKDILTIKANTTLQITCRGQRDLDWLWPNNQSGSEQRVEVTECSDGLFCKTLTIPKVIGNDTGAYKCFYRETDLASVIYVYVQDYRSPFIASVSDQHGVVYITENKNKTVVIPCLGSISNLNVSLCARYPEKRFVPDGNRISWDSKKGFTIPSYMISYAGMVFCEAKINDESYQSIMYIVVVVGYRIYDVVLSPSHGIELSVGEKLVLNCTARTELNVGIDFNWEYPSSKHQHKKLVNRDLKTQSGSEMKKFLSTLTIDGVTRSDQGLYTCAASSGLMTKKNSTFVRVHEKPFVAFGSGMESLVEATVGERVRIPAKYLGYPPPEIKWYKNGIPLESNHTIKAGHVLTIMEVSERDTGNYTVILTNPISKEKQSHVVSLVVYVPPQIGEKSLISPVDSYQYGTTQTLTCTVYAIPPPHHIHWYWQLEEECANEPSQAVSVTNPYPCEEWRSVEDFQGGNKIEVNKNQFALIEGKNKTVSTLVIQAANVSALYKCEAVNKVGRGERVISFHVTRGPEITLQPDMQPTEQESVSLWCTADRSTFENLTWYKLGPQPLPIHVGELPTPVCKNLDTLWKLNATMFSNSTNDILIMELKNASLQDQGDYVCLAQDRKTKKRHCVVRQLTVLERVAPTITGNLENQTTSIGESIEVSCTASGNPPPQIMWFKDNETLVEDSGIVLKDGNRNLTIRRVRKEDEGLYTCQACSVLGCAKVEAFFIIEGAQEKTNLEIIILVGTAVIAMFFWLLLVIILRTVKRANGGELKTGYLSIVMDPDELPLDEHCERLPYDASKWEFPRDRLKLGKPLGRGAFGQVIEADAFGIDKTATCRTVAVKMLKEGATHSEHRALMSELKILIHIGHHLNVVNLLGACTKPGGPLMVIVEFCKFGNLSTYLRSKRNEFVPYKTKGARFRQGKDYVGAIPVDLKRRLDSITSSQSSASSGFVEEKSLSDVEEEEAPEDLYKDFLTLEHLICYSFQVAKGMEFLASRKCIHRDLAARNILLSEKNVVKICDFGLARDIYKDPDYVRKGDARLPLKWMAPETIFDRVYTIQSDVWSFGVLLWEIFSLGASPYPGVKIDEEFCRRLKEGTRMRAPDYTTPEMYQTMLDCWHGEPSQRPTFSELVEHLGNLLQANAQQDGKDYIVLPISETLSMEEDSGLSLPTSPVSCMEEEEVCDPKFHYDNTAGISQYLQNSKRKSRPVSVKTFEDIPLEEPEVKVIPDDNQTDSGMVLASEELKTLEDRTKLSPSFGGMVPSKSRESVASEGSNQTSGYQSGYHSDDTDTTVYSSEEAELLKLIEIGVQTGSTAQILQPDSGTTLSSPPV

O=C(Nc1cccc(Cl)c1)c1cccnc1NC1CCN(Cc2ccccc2)CC1
active: HUVEC [1]

CC(c1ncnc(Cl)c1F)N1CCC(Nc2ncccc2C(=O)Nc2cccc(Cl)c2)CC1 (stereo not given)
active: Aorta Dose-dependent effect | [2] | HUVEC [3] Dose-dependent effect | [4] Dose-dependent effect | [5] Dose-dependent effect | HUVEC [1] | HUVEC [6] Dose-dependent effect | HUVEC [7] | HUVEC [8] Dose-dependent effect | [9] | HUVEC [10] | [11] Dose-dependent effect | HUVEC [12] Dose-dependent effect | HUVEC [13] Dose-dependent effect
